Structures are written as SMILES. ≈ marks a conversion by molar mass, not a printed value. Calls of active or inactive are those of the source. No cut-off for these calls is given here.

Data set [1] has as its system Mycobacterium tuberculosis. In words: Antibacterial activity against non-replicating form of Mycobacterium tuberculosis MC2 6220 assessed as growth inhibition after 7 days by high-throughput screening assay. It counts as functional. To be noted: MC2 6220, 168 h. In short, it runs like this:
(§1)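 Log-phase mc26220 washed in PBS/tyloxapol, resuspended in Sauton's-based NR medium (butyrate, 0.5 mM NaNO2, pH 5.0) at OD580 0.1. Compound exposure 3 days at 37 °C, 1% O2, 5% CO2. Then R medium added (5-fold dilution), 7 days outgrowth at 20% O2. OD580 read; MIC90 = 90% inhibition vs DMSO.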

The subject of data set [2] is Mycobacterium tuberculosis. The experiment in a line: Antibacterial activity against non-replicating form of Mycobacterium tuberculosis MC2 6220 assessed as growth inhibition after 3 days by high-throughput screening assay. It counts as functional. To be noted: MC2 6220, 72 h. Summed up:
as §1

Data set [3] in a line: Cytotoxicity against human HepG2 cells assessed as decrease in ATP signal after 2 days by CellTiter-Glo assay. It counts as cell-based. To be noted: read-out: LD50. Summed up: (§2)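 HepG2 in DMEM with 10% FBS, pyruvate, glutamine, HEPES and nonessential amino acids, seeded 3000 cells/well in 384-well plates. Compound for 2 days at 1% final DMSO. ATP read by CellTiter-Glo luminescence. LD50 = 50% drop in ATP signal vs DMSO. SI = LD50/MIC90 against replicating Mtb.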

Data set [4] relates to Mycobacterium tuberculosis. In words: Antibacterial activity against replicating form of Mycobacterium tuberculosis MC2 6220 assessed as growth inhibition after 7 days by high-throughput screening assay. The data set is classed as functional. To be noted: MC2 6220, 168 h. In short, it runs like this:
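Attenuated Mtb mc26220 ΔpanCDΔlysA in 7H9 with glycerol, tyloxapol, OADC, casein amino acids, 240 μg/mL L-lysine, 24 μg/mL pantothenate. Mid-log cells diluted to OD580 0.01 in 384-well plates, compound in DMSO, 7 days at 37 °C, 20% O2, 5% CO2. OD580 read; MIC90 = 90% growth inhibition vs DMSO.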

Data set [5] is described as follows: Selectivity index, ratio of LD50 for human HepG2 cells to MIC90 for replicating form of Mycobacterium tuberculosis H37Rv. It counts as toxicity, cell-based. The settings on record: read-out: Selectivity Index. In short, it runs like this: as §2
Data set [6] relates to Mycobacterium tuberculosis. In words: Antibacterial activity against replicating form of wild type Mycobacterium tuberculosis H37Rv assessed as growth inhibition after 7 days by high-throughput screening assay. The data set is classed as functional. The settings on record: 168 h. Summed up: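 Wild-type H37Rv in 7H9 with glycerol, tyloxapol, ADN, in 96-well plates. Set up as the 384-well screen: OD580 0.01 start, compound in DMSO, 7 days at 37 °C, 20% O2, 5% CO2. OD580 read; MIC90 = 90% growth inhibition vs DMSO control.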

The test system of data set [7] is Mycobacterium tuberculosis. The experiment in a line: Antibacterial activity against non-replicating form of wild type Mycobacterium tuberculosis H37Rv assessed as growth inhibition after 3 days by high-throughput screening assay. To be noted: 72 h. It counts as functional.
For data set [8], the system named is Mycobacterium tuberculosis. In words: Bactericidal activity against wild type Mycobacterium tuberculosis H37Rv infected in IFN-gamma-stimulated primary human monocyte-derived macrophages assessed as reduction of log10CFU incubated for 7 days followed by compound washout measured after 3 weeks. It counts as functional. Summed up: (§3)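 Monocytes from healthy donors isolated by CD14 selection. Differentiated 2 weeks in 40% human plasma with 0.5 ng/mL GM-CSF and TNF-alpha, 10% O2. Then 5 ng/mL IFN-gamma overnight, infected with wild-type Mtb at MOI 0.1. Compound added at 24 h, 1% DMSO final, 7 days. Viability inspected visually; lysed in 0.55% Triton-X and plated on 7H11/OADC for CFU.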

Data set [9] in a line: Genotoxicity in mouse lymphoma cells. The data set is classed as toxicity, cell-based.
Data set [10] is described as follows: Selectivity index, ratio of LD50 for African green monkey Vero cells to MIC for replicating form of Mycobacterium tuberculosis infected in African green monkey Vero cells. To be noted: read-out: Selectivity Index. The data set is classed as toxicity, cell-based.
Data set [11] concerns Mycobacterium tuberculosis. The experiment in a line: Antimycobacterial activity against replicating form of Mycobacterium tuberculosis infected in African green monkey Vero cells assessed as growth inhibition. It counts as functional.
A short description of data set [12]: Cytotoxicity against African green monkey Vero cells. The data set is classed as cell-based. To be noted: chlorocebus sabaeus, read-out: LD50 (the source's name).
The subject of data set [13] is Mycobacterium tuberculosis. The experiment in a line: Bactericidal activity against wild type Mycobacterium tuberculosis H37Rv infected in IFN-gamma-stimulated primary human monocyte-derived macrophages assessed as reduction of log10CFU at 30 times MIC incubated for 7 days followed by compound washout measured after 3 weeks. It counts as functional. Summed up: as §3

In another data set the test system is Pseudomonas aeruginosa. In words: Bactericidal activity against Pseudomonas aeruginosa PAO1 at <= 25 ug/mL after 6 to 18 hrs. The data set is classed as functional, organism-based. In short, it runs like this: (§4)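 Log-phase cultures in their own media (M. smegmatis 7H9/glycerol/tyloxapol; E. coli, P. aeruginosa LB; S. aureus Mueller-Hinton; C. albicans YM) diluted to OD 0.01 in 96-well plates. Compound or DMSO added. Incubated 8−48 h with shaking at 37 °C (Candida at 30 °C). OD600 read.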

Another data set relates to Candida albicans. The experiment in a line: Fungicidal activity against Candida albicans at <= 25 ug/mL after 6 to 18 hrs. The data set is classed as functional, organism-based. In short, it runs like this:
as §4

Another data set deals with Escherichia coli. In words: Bactericidal activity against Escherichia coli at <= 25 ug/mL after 6 to 18 hrs. The data set is classed as functional, organism-based. Summed up: as §4
Data set [14] concerns Mycobacterium tuberculosis. In words: Bactericidal activity against replicating form of wild type Mycobacterium tuberculosis H37Rv assessed as reduction of log10CFU at 0.6 ug/mL after 7 to 8 days. The data set is classed as functional. Summed up:
(§5)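 Wild-type Mtb single-cell suspension at OD 0.01 (R) or 0.1 (NR, in NR medium, 1% O2) in 96-well plates with compound for 7 days. Serial dilution in 7H9-ADN, plated on 7H11 agar with glycerol and OADC for CFU.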

The next data set concerns Staphylococcus aureus. In words: Bactericidal activity against Staphylococcus aureus ATCC 29213 at <= 25 ug/mL after 6 to 18 hrs. The data set is classed as functional, organism-based. In short, it runs like this:
as §4

Data set [15] concerns Mycolicibacterium smegmatis. The experiment in a line: Antibacterial activity against Mycobacterium smegmatis assessed as growth inhibition at 10 ug/mL after 24 to 48 hrs relative to control. It counts as functional. The settings on record: read-out: GI. Summed up: as §4
Data set [16] deals with Mycobacterium tuberculosis. In words: Bactericidal activity against non-replicating form of wild type Mycobacterium tuberculosis H37Rv assessed as reduction of log10CFU at 0.6 ug/mL after 7 to 8 days. It counts as functional. Summed up: as §5

Consider `CCCc1cc(=O)oc2cc(OCC=C(C)C)c3c(c12)OC(C)(C)C=C3`, for which the MIC90 in [1] was 2 µg/mL (≈ 5.64 µM); in [2], greater than 18 µg/mL; in data set [4], greater than 18 µg/mL. In addition, in data set [3], the CC50 at 48 h was greater than 18 µg/mL.
Consider `CCCc1cc(=O)oc2c1c(OCCN1CCOCC1)cc1oc([N+](=O)[O-])cc12`, for which, in data set [5], the selectivity ratio was found to be 125. Also, the MIC90 in [6] was 0.08 µg/mL (≈ 0.199 µM); in data set [7], 0.2 µg/mL (≈ 0.497 µM). In addition, the log10cfu in data set [8] came out at 1. Moreover, in data set [9], the Activity entry is reported as “Non-toxic”. The CC50 at 48 h in data set [3] worked out at 10 µg/mL (≈ 24.9 µM).
On to `CCCc1cc(=O)oc2c3c(cc(OCCN4CCOCC4)c12)O[C@H]([N+](=O)[O-])[C@H]3O`, for which the selectivity ratio in [5] turned out to be 20. Besides, the MIC90 in [6] and in data set [7] was 0.08 µg/mL (≈ 0.19 µM) throughout. In addition, in [3], the CC50 at 48 h is 2 µg/mL (≈ 4.76 µM).
On to `CCCc1cc(=O)oc2c3c(c4c(c12)OC(C)(C)C=C4)O[C@H](C)[C@@H](C)[C@@H]3O` [CALANOLIDE A], for which, in data set [10], the selectivity ratio stood at 2.4. Moreover, in data set [11], the MIC is 3.1 µg/mL (≈ 8.37 µM). In data set [12], the CC50 is 7.6 µg/mL (≈ 20.5 µM).
Regarding `CO[C@H]1/C=C/O[C@@]2(C)Oc3c(C)c(O)c4c(O)c(c(/C=N/N5CCN(C)CC5)c(O)c4c3C2=O)NC(=O)/C(C)=C\C=C\[C@H](C)[C@H](O)[C@@H](C)[C@@H](O)[C@@H](C)[C@H](OC(C)=O)[C@@H]1C` [RIFAMPIN], the log10cfu in data set [13] is on record as 1.
With `CCCc1cc(=O)oc2c1c1c(c3oc([N+](=O)[O-])cc32)CCC(C)(C)O1`, the selectivity ratio in [5] is greater than 80. Also, the outcome in the data set with Pseudomonas aeruginosa, in the data set on Candida albicans, in the data set on Escherichia coli and with Staphylococcus aureus was inactive. Besides, the figures for the MIC90 in [6] and in data set [7] were 0.6 µg/mL (≈ 1.68 µM) and 1 µg/mL (≈ 2.8 µM), respectively. Also, the log10cfu in data set [14] came to 2.6; in [8], 2; in [16], 2.1. Besides, the inhibition of growth at 10 µg/mL in data set [15] worked out at 20%. Further, the CC50 at 48 h in data set [3] is greater than 50 µg/mL.
Consider `CCCc1cc(=O)oc2c3c(cc(OCCN4CCOCC4)c12)O[C@@H]([N+](=O)[O-])[C@@H]3O`, for which the selectivity ratio in data set [5] came to 10. Moreover, the MIC90 in data set [6] and in data set [7] was 0.08 µg/mL (≈ 0.19 µM) each time. Moreover, the CC50 at 48 h in [3] came out at 0.8 µg/mL (≈ 1.9 µM).
For `CN1CCN(Cc2cc(=O)oc3c2c2c(c4oc([N+](=O)[O-])cc43)C=CC(C)(C)O2)CC1`, in [5], the selectivity ratio came to 31. In addition, the MIC90 is 0.08 µg/mL (≈ 0.188 µM) in data set [6] and 0.3 µg/mL (≈ 0.705 µM) in [7]. Further, the CC50 at 48 h in [3] amounted to 3 µg/mL (≈ 7.05 µM).
For the compound `CCCc1cc(=O)oc2cc(N(C)C)c3c(c12)OC(C)(C)C=C3`, the MIC90 was 2 µg/mL (≈ 6.38 µM) in data set [1], greater than 16 µg/mL in [2] and greater than 16 µg/mL in [4]. The CC50 at 48 h in data set [3] was greater than 16 µg/mL.
`CCCc1cc(=O)oc2cc(OCCN3CCCCC3)c3c(c12)OC(C)(C)C=C3`: the MIC90 in data set [1] was 7 µg/mL (≈ 17.6 µM); in data set [2], greater than 20 µg/mL; in data set [4], greater than 20 µg/mL. In addition, the CC50 at 48 h in [3] is greater than 20 µg/mL.
